According to ChEMBL document CHEMBL2429794, “Tuning the antibacterial activity of amphiphilic neamine derivatives and comparison to paromamine homologues” (J Med Chem, 2013):
Converted amounts (≈) assume the structure as drawn.

Tests used:
Staphylococcus aureus [1] = assay: Antibacterial activity against vancomycin-resistant Staphylococcus aureus VRS2 after 24 hrs by geometric microdilution method; type: functional; settings: VRS2, 24 h
How it was run: (§1)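 Broth cultures were incubated in plates at 37 °C, and growth was read as absorbance at 650 nm after 1, 4, 7 and 24 h. Ampicillin (16 mg/L) was the positive control and DMSO the negative control. Each MIC (μg/mL) is the average of at least three determinations.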

[2] = Ratio of cytotoxicity against murine J774 cells to antibacterial activity against vancomycin-resistant Staphylococcus aureus VRS2; type: toxicity, cell-based; settings: mouse
[3] = Ratio of cytotoxicity against murine J774 cells to antibacterial activity against Pseudomonas aeruginosa F03 expressing AAC6'-2A; type: toxicity, cell-based; settings: mouse
Staphylococcus aureus [4] = assay: Antibacterial activity against Staphylococcus aureus expressing aminoglycoside-3'-O-phosphoryltransferase after 24 hrs by geometric microdilution method; type: functional; how it was run: as §1
Staphylococcus aureus [5] = assay: microbe, parasite or virus in culture; settings: ATCC 25923, 24 h
Pseudomonas aeruginosa [6] = assay: Antibacterial activity against Pseudomonas aeruginosa ATCC 27853 after 24 hrs by geometric microdilution method; type: functional; settings: ATCC 27853, 24 h
Escherichia coli [7] = assay: Antibacterial activity against Escherichia coli PAZ505H8101 expressing AAC6'-1B after 24 hrs by geometric microdilution method; type: functional; settings: PAZ505H8101, 24 h
[8] = Ratio of cytotoxicity against murine J774 cells to antibacterial activity against Pseudomonas aeruginosa PA22 (PT629) expressing MexXY; type: toxicity, cell-based; settings: mouse
[9] = Ratio of cytotoxicity against murine J774 cells to antibacterial activity against Pseudomonas aeruginosa ATCC 27853; type: toxicity, cell-based; settings: mouse
Staphylococcus aureus [10] = assay: Antibacterial activity against Staphylococcus aureus expressing aminoglycoside-[…] after 24 hrs by geometric microdilution method; type: functional; how it was run: as §1
Staphylococcus aureus [11] = assay: Antibacterial activity against healthcare-acquired methicillin-resistant Staphylococcus aureus ATCC 33592 after 24 hrs by geometric microdilution method; type: functional; settings: ATCC 33592, 24 h; how it was run: as §1
Staphylococcus aureus [12] = assay: Antibacterial activity against fluoroquinolone-resistant Staphylococcus aureus 1199B expressing NorA efflux pump after 24 hrs by geometric microdilution method; type: functional; how it was run: as §1
Pseudomonas aeruginosa [13] = assay: Antibacterial activity against Pseudomonas aeruginosa F03 expressing AAC6'-2A after 24 hrs by geometric microdilution method; type: functional; settings: F03, 24 h
[14] = Cytotoxicity against murine J774 cells assessed as cell viability at 10 uM after 24 hrs by MTT assay relative to control; type: cell-based; settings: mouse, read-out: Activity
How it was run: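 Murine J774 macrophages were exposed for 24 h to compounds at 10 μM, then incubated 1 h with 0.2 mg/mL MTT. Viability was read from mitochondrial reduction of MTT to purple formazan, expressed as percent viability, and averaged over three experiments.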

Staphylococcus aureus [15] = assay: Antibacterial activity against 14- and 15-membered macrolide-resistant Staphylococcus aureus expressing MsrA efflux pump after 24 hrs by geometric microdilution method; type: functional; how it was run: as §1
Escherichia coli [16] = assay: microbe, parasite or virus in culture; settings: ATCC 25922, 24 h
Staphylococcus aureus [17] = assay: Antibacterial activity against Staphylococcus aureus expressing aminoglycoside-6'-N-acetyltransferase/2''-O-phosphoryltransferase after 24 hrs by geometric microdilution method; type: functional; how it was run: as §1
Escherichia coli [18] = assay: Antibacterial activity against Escherichia coli L58058.1 expressing ANT2''-1A after 24 hrs by geometric microdilution method; type: functional; settings: L58058.1, 24 h
Pseudomonas aeruginosa [19] = assay: Antibacterial activity against Pseudomonas aeruginosa PA22 (PT629) expressing MexXY after 24 hrs by geometric microdilution method; type: functional
[20] = Ratio of cytotoxicity against murine J774 cells to antibacterial activity against healthcare-acquired methicillin-resistant Staphylococcus aureus ATCC 33592; type: toxicity, cell-based; settings: mouse
Klebsiella pneumoniae = assay: Antibacterial activity against Klebsiella pneumoniae ATCC 700603 after 24 hrs by geometric microdilution method; type: functional; settings: ATCC 700603, 24 h
Acinetobacter lwoffii [21] = assay: Antibacterial activity against Acinetobacter lwoffii AI.88-483 expressing APH3'-6A after 24 hrs by geometric microdilution method; type: functional; settings: AI.88-483, 24 h
Acinetobacter lwoffii [22] = assay: Antibacterial activity against Acinetobacter lwoffii ATCC 17925 after 24 hrs by geometric microdilution method; type: functional; settings: ATCC 17925, 24 h

Row | SMILES | MIC (Staphylococcus aureus [1]) [µg/mL] | selectivity ratio [2] | MIC (Staphylococcus aureus [4]) [µg/mL] | MIC (Staphylococcus aureus [5]) [µg/mL] | MIC (Pseudomonas aeruginosa [6]) [µg/mL] | MIC (Escherichia coli [7]) [µg/mL] | MIC (Staphylococcus aureus [10]) [µg/mL] | MIC (Staphylococcus aureus [11]) [µg/mL] | MIC (Staphylococcus aureus [12]) [µg/mL] | MIC (Pseudomonas aeruginosa [13]) [µg/mL] | viability at 24 h, 10 µM [14] [%] | MIC (Staphylococcus aureus [15]) [µg/mL] | MIC (Escherichia coli [16]) [µg/mL] | MIC (Staphylococcus aureus [17]) [µg/mL] | MIC (Escherichia coli [18]) [µg/mL] | MIC (Pseudomonas aeruginosa [19]) [µg/mL] | MIC (Klebsiella pneumoniae) [µg/mL] | MIC (Acinetobacter lwoffii [21]) [µg/mL] | MIC (Acinetobacter lwoffii [22]) [µg/mL] | further results
1 | CCCCCCCCCO[C@@H]1[C@@H](N)[C@@H](O[C@H]2[C@H](O)[C@@H](OCCCCCCCCC)[C@H](N)C[C@@H]2N)O[C@H](CN)[C@H]1O | 2 (≈ 3.48 µM) | > 5 | 2 (≈ 3.48 µM) | 2 (≈ 3.48 µM) | 4 (≈ 6.96 µM) | 2 (≈ 3.48 µM) | 4 (≈ 6.96 µM) | 4 (≈ 6.96 µM) | 8 (≈ 13.9 µM) | 4 (≈ 6.96 µM) | 75 | 4 (≈ 6.96 µM) | 4 (≈ 6.96 µM) | 4 (≈ 6.96 µM) | 4 (≈ 6.96 µM) | 4 (≈ 6.96 µM) | – | – | – | selectivity ratio [3]: 2.5; selectivity ratio [8]: 2.5; selectivity ratio [9]: 2.5
2 | NC[C@H]1O[C@H](O[C@H]2[C@H](O)[C@@H](OCCCc3ccc4ccccc4c3)[C@H](N)C[C@@H]2N)[C@H](N)[C@@H](OCCCc2ccc3ccccc3c2)[C@@H]1O | 1 (≈ 1.52 µM) | 11 | 1 (≈ 1.52 µM) | 2 (≈ 3.04 µM) | 4 (≈ 6.07 µM) | 8 (≈ 12.1 µM) | 1 (≈ 1.52 µM) | 2 (≈ 3.04 µM) | 2 (≈ 3.04 µM) | 16 (≈ 24.3 µM) | 90 | 0.5 (≈ 0.759 µM) | 16 (≈ 24.3 µM) | 2 (≈ 3.04 µM) | 16 (≈ 24.3 µM) | 16 (≈ 24.3 µM) | – | – | – | selectivity ratio [20]: 5.5
3 | NC[C@H]1O[C@H](O[C@H]2[C@H](O)[C@@H](OCCCCCCc3ccc4ccccc4c3)[C@H](N)C[C@@H]2N)[C@H](N)[C@@H](OCCCCCCc2ccc3ccccc3c2)[C@@H]1O | > 128 | – | 64 (≈ 86.1 µM) | 64 (≈ 86.1 µM) | 32 (≈ 43.1 µM) | 64 (≈ 86.1 µM) | > 128 | > 128 | > 128 | 64 (≈ 86.1 µM) | < 50 | – | 128 (≈ 172 µM) | 128 (≈ 172 µM) | 128 (≈ 172 µM) | 64 (≈ 86.1 µM) | – | – | – | –
4 | NC[C@H]1O[C@H](O[C@H]2[C@H](O)[C@@H](OCCCCc3ccc4ccccc4c3)[C@H](N)C[C@@H]2N)[C@H](N)[C@@H](OCCCCc2ccc3ccccc3c2)[C@@H]1O | 2 (≈ 2.91 µM) | > 5 | 1 (≈ 1.46 µM) | 2 (≈ 2.91 µM) | 4 (≈ 5.82 µM) | 4 (≈ 5.82 µM) | 1 (≈ 1.46 µM) | 2 (≈ 2.91 µM) | 2 (≈ 2.91 µM) | 8 (≈ 11.6 µM) | 80 | 0.25 (≈ 0.364 µM) | 8 (≈ 11.6 µM) | 2 (≈ 2.91 µM) | 8 (≈ 11.6 µM) | 8 (≈ 11.6 µM) | 32 (≈ 46.6 µM) | 64 (≈ 93.2 µM) | 4 (≈ 5.82 µM) | –
5 | CCCCCCO[C@@H]1[C@@H](N)[C@@H](O[C@H]2[C@H](O)[C@@H](OCCCCCC)[C@H](N)C[C@@H]2N)O[C@H](CN)[C@H]1OCCCCCC | 4 (≈ 6.96 µM) | – | 4 (≈ 6.96 µM) | 4 (≈ 6.96 µM) | 8 (≈ 13.9 µM) | 4 (≈ 6.96 µM) | 8 (≈ 13.9 µM) | 4 (≈ 6.96 µM) | 4 (≈ 6.96 µM) | 8 (≈ 13.9 µM) | 40 | 8 (≈ 13.9 µM) | 4 (≈ 6.96 µM) | 8 (≈ 13.9 µM) | 4 (≈ 6.96 µM) | 8 (≈ 13.9 µM) | 8 (≈ 13.9 µM) | 64 (≈ 111 µM) | 4 (≈ 6.96 µM) | –
6 | N[C@H]1[C@@H](O[C@H]2[C@H](O)[C@@H](OCc3ccc4ccccc4c3)[C@H](N)C[C@@H]2N)O[C@H](CO)[C@@H](O)[C@@H]1OCc1ccc2ccccc2c1 | 16 (≈ 26.5 µM) | – | 16 (≈ 26.5 µM) | 8 (≈ 13.3 µM) | 128 (≈ 212 µM) | 64 (≈ 106 µM) | 16 (≈ 26.5 µM) | 16 (≈ 26.5 µM) | 32 (≈ 53 µM) | 64 (≈ 106 µM) | – | 32 (≈ 53 µM) | 128 (≈ 212 µM) | 32 (≈ 53 µM) | 64 (≈ 106 µM) | 128 (≈ 212 µM) | > 128 | > 128 | 64 (≈ 106 µM) | –
7 | NC[C@H]1O[C@H](O[C@H]2[C@H](O)[C@@H](OCc3cccc4ccccc34)[C@H](N)C[C@@H]2N)[C@H](N)[C@@H](OCc2cccc3ccccc23)[C@@H]1OCc1cccc2ccccc12 | 16 (≈ 21.5 µM) | – | 2 (≈ 2.69 µM) | 1 (≈ 1.35 µM) | 8 (≈ 10.8 µM) | 2 (≈ 2.69 µM) | 4 (≈ 5.38 µM) | 4 (≈ 5.38 µM) | 4 (≈ 5.38 µM) | 8 (≈ 10.8 µM) | – | 2 (≈ 2.69 µM) | 8 (≈ 10.8 µM) | 4 (≈ 5.38 µM) | 16 (≈ 21.5 µM) | 8 (≈ 10.8 µM) | 128 (≈ 172 µM) | 128 (≈ 172 µM) | 2 (≈ 2.69 µM) | –
